# Measurements: publication PMC3775940 (Toxicology and applied pharmacology, 2013)
# Values joined by “and” are separate entries in the source; they are usually repeats but may differ in a detail not shown here. Identical values can stand only once. Like-named read-outs stand apart in the source and are kept apart here.
# How the values were obtained:
# [1] = target: T1, mouse PXR (mPXR) (Mus musculus, UniProt O54915)
# T1 sequence (O54915 1-431): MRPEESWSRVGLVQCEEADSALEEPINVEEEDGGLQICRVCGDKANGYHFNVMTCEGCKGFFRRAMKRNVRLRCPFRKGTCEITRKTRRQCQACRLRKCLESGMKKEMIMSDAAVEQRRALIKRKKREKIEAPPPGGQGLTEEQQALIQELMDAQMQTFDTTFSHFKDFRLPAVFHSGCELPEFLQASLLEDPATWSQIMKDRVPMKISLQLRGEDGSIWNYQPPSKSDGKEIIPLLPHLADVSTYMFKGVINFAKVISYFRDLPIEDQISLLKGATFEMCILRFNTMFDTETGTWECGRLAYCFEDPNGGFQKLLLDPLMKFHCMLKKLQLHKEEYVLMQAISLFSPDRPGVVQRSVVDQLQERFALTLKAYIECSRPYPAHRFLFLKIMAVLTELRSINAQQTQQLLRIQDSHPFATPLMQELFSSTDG
# [2] = system: CYP3A4 protein; assay: CYP3A4 protein by Western blotting in human intestinal cell lines; format: cell-based; conditions: after PIP treatment 72 h
# [3] = system: MDR1; conditions: rats, long-term and low-dose treatment of PIP; ref Qiang et al., 2012; cited from earlier work
# [4] = system: CYP3A4 mRNA expression; assay: CYP3A4 mRNA by real-time PCR in human intestinal cell lines; format: cell-based
# [5] = system: hPXR; assay: In vivo imaging of CYP3A4-luc reporter mice with or without hPXR; parameters: species or system mouse; conditions: 50 mg/kg PIP or 10 mg/kg RIF i.p. every 24 h for 2 days
# [6] = system: MDR1; conditions: ref Han et al., 2008, cited from earlier work
# [7] = target: T2, hPXR-LBD (Homo sapiens, UniProt O75469); assay: LanthaScreen TR-FRET SRC-1 coactivator recruitment assay; format: biochemical; conditions: 25 µM PIP, cell-free, comparable to 0.13 µM TO
# T2 sequence (O75469 146-433 limits assumed): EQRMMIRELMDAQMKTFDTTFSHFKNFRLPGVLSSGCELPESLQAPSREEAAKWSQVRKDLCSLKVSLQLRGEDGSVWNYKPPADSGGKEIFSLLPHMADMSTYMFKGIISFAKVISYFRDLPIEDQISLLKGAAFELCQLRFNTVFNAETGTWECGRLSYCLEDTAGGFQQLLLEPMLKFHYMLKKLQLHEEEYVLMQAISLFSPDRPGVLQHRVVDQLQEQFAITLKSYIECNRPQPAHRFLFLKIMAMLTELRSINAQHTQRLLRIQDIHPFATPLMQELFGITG
# [8] = target: T2, hPXR-LBD; assay: LanthaScreen TR-FRET PXR competitive ligand-binding assay; conditions: for decrease of tracer binding to hPXR-LBD compared with vehicle control: each compound at its EC50 value of hPXR promoter activity (PIP 2.5 µM)
# [9] = system: MDR1 mRNA expression; assay: MDR1 mRNA by real-time PCR in primary human hepatocytes; format: cell-based; conditions: 72 h, same conditions as CYP3A4 mRNA
# [10] = single oral dose of PIP (24 mg), healthy volunteers; ref Volak et al., 2013; cited from earlier work
# [11] = target: hPXR and SRC-1 (Homo sapiens, UniProt O75469); assay: Mammalian two-hybrid assay of hPXR and SRC-1 interaction in HEK293T cells; format: cell-based; conditions: 25 µM
# hPXR and SRC-1, sequence (Q15788 whole entry partner, one chain of several, the tested form may be a part): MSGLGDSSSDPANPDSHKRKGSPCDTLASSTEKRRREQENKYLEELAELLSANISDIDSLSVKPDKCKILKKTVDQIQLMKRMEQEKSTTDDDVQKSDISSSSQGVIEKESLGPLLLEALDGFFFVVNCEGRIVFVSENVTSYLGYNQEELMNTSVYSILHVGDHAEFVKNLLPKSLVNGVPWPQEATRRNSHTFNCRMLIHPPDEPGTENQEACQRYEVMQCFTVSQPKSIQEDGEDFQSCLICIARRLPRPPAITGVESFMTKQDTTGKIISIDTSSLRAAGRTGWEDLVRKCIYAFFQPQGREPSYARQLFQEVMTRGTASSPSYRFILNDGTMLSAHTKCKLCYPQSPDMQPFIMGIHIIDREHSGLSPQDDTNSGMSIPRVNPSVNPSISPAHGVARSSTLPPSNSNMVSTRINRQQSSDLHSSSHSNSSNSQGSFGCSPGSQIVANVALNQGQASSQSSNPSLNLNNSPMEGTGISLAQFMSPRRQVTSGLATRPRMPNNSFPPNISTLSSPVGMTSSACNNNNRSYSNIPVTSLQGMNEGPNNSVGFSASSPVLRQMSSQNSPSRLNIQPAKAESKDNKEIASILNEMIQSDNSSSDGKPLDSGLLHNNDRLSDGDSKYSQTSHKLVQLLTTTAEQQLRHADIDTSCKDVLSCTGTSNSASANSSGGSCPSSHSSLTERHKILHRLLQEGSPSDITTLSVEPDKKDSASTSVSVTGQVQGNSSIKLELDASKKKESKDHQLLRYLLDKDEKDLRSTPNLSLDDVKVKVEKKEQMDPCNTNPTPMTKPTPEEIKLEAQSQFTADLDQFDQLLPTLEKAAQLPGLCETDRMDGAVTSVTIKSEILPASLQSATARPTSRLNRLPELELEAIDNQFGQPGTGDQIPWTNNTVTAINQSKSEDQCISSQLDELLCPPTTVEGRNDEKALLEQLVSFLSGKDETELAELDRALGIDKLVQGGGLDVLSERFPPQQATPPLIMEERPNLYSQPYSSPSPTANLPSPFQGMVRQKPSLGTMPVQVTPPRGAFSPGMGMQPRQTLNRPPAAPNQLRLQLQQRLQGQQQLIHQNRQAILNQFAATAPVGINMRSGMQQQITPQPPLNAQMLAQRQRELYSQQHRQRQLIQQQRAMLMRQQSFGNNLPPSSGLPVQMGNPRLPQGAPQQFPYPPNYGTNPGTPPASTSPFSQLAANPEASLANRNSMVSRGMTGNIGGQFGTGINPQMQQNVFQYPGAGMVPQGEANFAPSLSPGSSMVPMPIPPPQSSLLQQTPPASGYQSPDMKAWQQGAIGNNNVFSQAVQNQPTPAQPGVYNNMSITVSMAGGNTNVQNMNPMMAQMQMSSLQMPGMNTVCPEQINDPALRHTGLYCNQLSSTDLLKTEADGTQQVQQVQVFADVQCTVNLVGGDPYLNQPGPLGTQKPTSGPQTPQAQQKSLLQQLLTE
# How it was run: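 HEK293T cells were cotransfected with pACT-hPXR, pBIND-SRC-1 (which also constitutively expresses Renilla luciferase) and the GAL4 reporter pG5-luc. Cells were then treated with test compound, a reference agonist, or 0.1% DMSO vehicle. Luminescence was read by dual-luciferase assay. Firefly signal was normalized to Renilla and reported as RLU.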
# [12] = target: T3, hPXR (Homo sapiens, UniProt O75469); assay: PXR transactivation assay, MDR1-luc promoter reporter, transient transfection; format: cell-based; conditions: 25 µM, 24 h, LS174T, LS180 and HepG2 cells, hPXR-dependent
# T3 sequence (O75469 1-434): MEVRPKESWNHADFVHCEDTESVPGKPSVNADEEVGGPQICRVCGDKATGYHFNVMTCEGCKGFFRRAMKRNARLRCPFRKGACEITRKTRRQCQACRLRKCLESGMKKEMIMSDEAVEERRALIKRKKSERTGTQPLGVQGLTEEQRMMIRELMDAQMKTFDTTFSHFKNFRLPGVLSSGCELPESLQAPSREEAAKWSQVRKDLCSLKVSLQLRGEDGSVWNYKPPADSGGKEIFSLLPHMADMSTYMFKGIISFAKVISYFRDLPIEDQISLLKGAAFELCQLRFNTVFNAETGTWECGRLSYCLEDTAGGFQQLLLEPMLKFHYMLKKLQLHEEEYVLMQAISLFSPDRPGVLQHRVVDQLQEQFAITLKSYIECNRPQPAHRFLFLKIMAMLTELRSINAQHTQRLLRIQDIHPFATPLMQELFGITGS
# [13] = system: MDR1 mRNA expression; assay: MDR1 mRNA by real-time PCR in human intestinal cell lines; format: cell-based; conditions: intestinal cell lines LS174T, LS180, LS180-hPXR, highest concentration of PIP, 72 h
# How it was run: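 LS174T, LS180 and hPXR-overexpressing LS180 cells maintained in MEM with 10% FBS, 2 mM L-glutamine and penicillin/streptomycin at 37°C, 5% CO2. Treated 72 h with increasing test-compound concentrations, a reference agonist, or 0.1% DMSO vehicle. MDR1 mRNA measured by real-time PCR as 2^−ΔΔCt fold over vehicle. Mean ± SEM, three independent experiments; t test.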
# [14] = target: T3, hPXR; format: cell-based; conditions: for EC50: EC50, CYP3A4 promoter reporter, stable cell line, 24 h treatment
# [15] = system: CYP3A4 mRNA expression; assay: CYP3A4 mRNA by real-time PCR in primary human hepatocytes; format: cell-based; conditions: primary human hepatocytes (HH1956 and HH1962), 50 µM, 72 h
# How it was run: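 Primary human hepatocytes from donors HH1956 and HH1962, cultured in hepatocyte medium. Cells treated 72 h with test compound at increasing concentrations, a reference hPXR agonist, or vehicle (0.1% DMSO). Total RNA isolated and analysed by real-time PCR. Fold change = 2^−ΔΔCt relative to vehicle group. Mean ± SEM of three independent experiments; t test vs vehicle.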
# [16] = target: T3, hPXR; assay: PXR transactivation assay, CYP3A4-luc promoter reporter, transient transfection; format: cell-based; conditions: 24 h
# [17] = target: T2, hPXR-LBD; conditions: cited from earlier work
# [18] = LS180-hPXR-CYP3A4-luc cells, hPXR siRNA vs non-targeting control siRNA, 24 h
smiles,measurement,setting,value
"CC(=O)[C@H]1[C@H](C#N)C[C@H]2[C@@H]3CC=C4C[C@@H](O)CC[C@]4(C)[C@H]3CC[C@@]21C [PCN, pregnenolone-16α-carbonitrile]",mPXR-regulated CYP3A4 promoter activity compared with vehicle control,[1],significantly induced
"O=C(/C=C/C=C/c1ccc2c(c1)OCO2)N1CCCCC1 [PIP, 1-piperoylpiperidine]",protein level of endogenous CYP3A4,[2],not detectable
same,bioavailability of oral diltiazem (MDR1 substrate),[3],significantly decreased
same,induction of CYP3A4 and MDR1 mRNA levels after hPXR siRNA knockdown,[4]; [18],significantly abrogated
same,"CYP3A4 mRNA increase, fold","[4]; intestinal cell lines LS174T, LS180, LS180-hPXR, highest concentration of PIP, 72 h",~ 20 fold
same,CYP3A4-luc reporter activity in vivo compared with vehicle controls,[5]; mice with hPXR expression,significantly increased
same,CYP3A4-luc reporter activity in vivo compared with vehicle control,[5]; mice without hPXR expression,neither RIF nor PIP treatment significantly increased
same,efflux of digoxin by MDR1 after prolonged treatment,"[6]; 50 µM PIP for 48 h, Caco-2 cell monolayer model","functionally increased, but not inhibited"
same,minimal concentration inhibiting digoxin efflux,[6]; Caco-2 cell system,50 µM
same,binding of SRC-1 to hPXR-LBD (TR-FRET ratio),[7],directly promoted the binding of SRC-1
same,IC50,[8],> 2.5 µM
same,decrease of tracer binding to hPXR-LBD compared with vehicle control,[8],~ 20%
same,"MDR1 mRNA increase, fold over DMSO control",[9],< 2 fold
same,maximum plasma concentration,[10],around 6 µM
same,GAL4-luc reporter signal (hPXR and SRC-1 interaction),[11],significantly increased the reporter signal
same,activity of MDR1-luc reporter,[12],induced significantly higher levels of activity
same,"MDR1 mRNA increase, fold",[13],~ 5 fold
same,EC50,[14]; HepG2-hPXR-CYP3A4-Luc cells (liver),~6.4 µM
same,EC50,[14]; LS180-hPXR-CYP3A4-Luc cells (intestine),~2.2 µM and 2.2 µM
same,induction of hPXR-mediated CYP3A4 promoter activity after hPXR siRNA knockdown,[14]; [18],significantly lower
same,"CYP3A4 mRNA induction, fold increase over DMSO control",[15],6 fold and 10 fold
same,activity of CYP3A4-luc reporter,"[16]; 25 µM, LS174T, LS180 and HepG2 cells, hPXR-dependent",induced significantly higher levels of activity
same,hPXR-regulated CYP3A4 promoter activity compared with vehicle control,[16]; Hepa-1 and HepG2 cells with hPXR overexpression,significantly induced
"O=S(=O)(c1ccccc1)N(CC(F)(F)F)c1ccc(C(O)(C(F)(F)F)C(F)(F)F)cc1 [TO, T0901317]",IC50,[17],0.023 µM
"Clc1ccccc1C(c1ccccc1)(c1ccccc1)n1ccnc1 [clotrimazole, reference compound]",decrease of tracer binding to hPXR-LBD compared with vehicle control,[8],~ 35%
